According to ChEMBL document CHEMBL1153506, “Design, synthesis, and discovery of novel non-peptide inhibitor of Caspase-3 using ligand based and structure based virtual screening approach” (Bioorg Med Chem, 2009):
Calls of active or inactive are those of the source. The rule behind the calls is not given here.

How the values were obtained:
SK-N-SH [1] = assay: Induction of apoptosis in human SK-N-SH cells at 0.5 to 5 uM by fluorescence assay; format: functional, cell-based
Outline: (§1)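 Human SK-N-SH neuroblastoma cells exposed to the test agent at 0.5–5 µM. Apoptosis was read as caspase-3 activity by fluorescence intensity, scanned around 420–430 nm. Values are slopes averaged from 5 experiments, each run in duplicate.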

SK-N-SH [2] = assay: Induction of apoptosis in human SK-N-SH cells assessed as caspase 3 activity at 1 uM by fluorescence assay; format: functional, cell-based; outline: as §1
SK-N-SH [3] = assay: Induction of apoptosis in human SK-N-SH cells assessed as caspase 3 activity at 5 uM by fluorescence assay; format: functional, cell-based; outline: as §1
Caspase-3 = target: T1, Caspase-3 (Homo sapiens, UniProt P42574); assay: Inhibition of caspase 3 in human SK-N-SH cells assessed as accumulation of fluorogenic 7-amino-4-methyl coumarin by fluorometric assay; format: cell-based
T1 sequence (P42574 whole entry): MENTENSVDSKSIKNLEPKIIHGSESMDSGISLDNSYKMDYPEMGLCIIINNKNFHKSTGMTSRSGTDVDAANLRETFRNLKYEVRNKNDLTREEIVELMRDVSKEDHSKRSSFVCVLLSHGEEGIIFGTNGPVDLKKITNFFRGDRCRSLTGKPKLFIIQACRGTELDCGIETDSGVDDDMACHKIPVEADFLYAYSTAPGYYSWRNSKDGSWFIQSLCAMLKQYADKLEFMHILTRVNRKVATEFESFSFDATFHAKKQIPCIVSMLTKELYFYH

Caspase-3 (Homo sapiens) [4] = target: T2, Caspase-3 (Homo sapiens) (UniProt P42574); assay: Inhibition of caspase 3 in human SK-N-SH cells assessed as accumulation of fluorogenic 7-amino-4-methyl coumarin at 0.5 uM by fluorometric assay; format: cell-based
T2 sequence (whole entry): T1 sequence (P42574 whole entry)
Outline: (§2)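 Kit-based caspase-3 cleavage assay, using doxorubicin-induced apoptotic SK-N-SH cell extracts as the caspase source. The inhibitor was dissolved in DMSO and serially diluted to working concentrations, and a standard inhibitor served as control. Fluorescence was recorded across 420–460 nm, and decreases in intensity were expressed relative to apoptotic control extracts.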

Caspase-7 (Homo sapiens) = target: T3, Caspase-7 (Homo sapiens) (UniProt P55210); assay: Inhibition of caspase 7 in human SK-N-SH cells assessed as accumulation of fluorogenic 7-amino-4-methyl coumarin by fluorometric assay; format: cell-based
T3 sequence (whole entry): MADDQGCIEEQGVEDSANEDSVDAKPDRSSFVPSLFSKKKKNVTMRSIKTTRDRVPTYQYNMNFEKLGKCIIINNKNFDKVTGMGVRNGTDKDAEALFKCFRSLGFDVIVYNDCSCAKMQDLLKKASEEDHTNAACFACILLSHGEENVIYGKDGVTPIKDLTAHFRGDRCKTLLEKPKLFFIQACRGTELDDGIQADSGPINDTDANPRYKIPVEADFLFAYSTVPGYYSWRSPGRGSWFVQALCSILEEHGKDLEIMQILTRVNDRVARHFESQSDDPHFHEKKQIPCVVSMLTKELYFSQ

Caspase-3 (Homo sapiens) [5] = target: T2, Caspase-3 (Homo sapiens); assay: Inhibition of caspase 3 in human SK-N-SH cells assessed as accumulation of fluorogenic 7-amino-4-methyl coumarin at 10 uM by fluorometric assay; format: cell-based; outline: as §2
SK-N-SH [6] = assay: Inhibition of apoptosis in human SK-N-SH cells assessed as maximum fluorescence intensity at 440 nm treated at 0.5 uM by fluorescence assay; format: functional, cell-based; outline: as §2
Caspase-3 (Homo sapiens) [7] = target: T2, Caspase-3 (Homo sapiens); assay: Inhibition of caspase 3 in human SK-N-SH cells assessed as accumulation of fluorogenic 7-amino-4-methyl coumarin at 5 mM by fluorometric assay; format: cell-based; outline: as §2
Caspase-3 (Homo sapiens) [8] = target: T2, Caspase-3 (Homo sapiens); assay: Inhibition of caspase 3 in human SK-N-SH cells assessed as accumulation of fluorogenic 7-amino-4-methyl coumarin at 100 uM by fluorometric assay; format: cell-based; outline: as §2
Caspase-3 (Homo sapiens) [9] = target: T2, Caspase-3 (Homo sapiens); assay: Inhibition of caspase 3 in human SK-N-SH cells assessed as decrease in fluorescence intensity-associated with accumulation of fluorogenic 7-amino-4-methyl coumarin at 5 mM by fluorometric assay relative to control; format: cell-based; set-up: scale not given: the % may be the effect or the level left; outline: as §2
Caspase-3 (Homo sapiens) [10] = target: T2, Caspase-3 (Homo sapiens); assay: Inhibition of caspase 3 in human SK-N-SH cells assessed as accumulation of fluorogenic 7-amino-4-methyl coumarin at 1 mM by fluorometric assay; format: cell-based; outline: as §2
Caspase-3 (Homo sapiens) [11] = target: T2, Caspase-3 (Homo sapiens); assay: Inhibition of caspase 3 in human SK-N-SH cells assessed as accumulation of fluorogenic 7-amino-4-methyl coumarin at 50 uM by fluorometric assay; format: cell-based; outline: as §2

IC50 (Caspase-3) [nM] | Activity (Caspase-3 (Homo sapiens) [4]) | Activity (Caspase-7 (Homo sapiens)) | Activity (Caspase-3 (Homo sapiens) [5]) | Activity (Caspase-3 (Homo sapiens) [7]) | Activity (Caspase-3 (Homo sapiens) [8]) | Activity (Caspase-3 (Homo sapiens) [9]) [%] | Activity (Caspase-3 (Homo sapiens) [10]) | Activity (Caspase-3 (Homo sapiens) [11]) | Compound | Activity (SK-N-SH [1]) | Activity (SK-N-SH [2]) | Activity (SK-N-SH [3]) | Activity (SK-N-SH [6])
– | – | – | – | – | – | – | – | – | COc1cccc2c1C(=O)c1c(O)c3c(c(O)c1C2=O)C[C@@](O)(C(=O)CO)C[C@@H]3O[C@H]1C[C@H](N)[C@H](O)[C@H](C)O1 | Active | Active | Active | –
31 | – | – | – | – | – | – | – | – | O=C1Nc2ccc(S(=O)(=O)N3CCCC3CNc3ccccc3)cc2C1=O (centres undefined) | – | – | – | –
– | Active | inactive | inactive | Active | inactive | 50 | Active | inactive | O=C(NCCCN1CCN(Cc2c(F)cccc2Cl)CC1)c1ccc(Cl)c(Cl)c1 | – | – | inactive | Active
